Laboratory results as given in the RNAGym collection of RNA variant scans (doi:10.1101/gad.245936.114).
This sample holds only a part of the variants without activity.

B1: tRNA (parent)
chain: CUCUCGGUAGCCAAGUUGGUUUAAGGCGCAAGACUUUAAUUUAUCACUACGAAAUCUUGAGAUCGGGCGUUCGACUCGCCCCCGGGAGAUUUUUUCCUCGAGCAA

Variants of: B1
Assay: nonsense suppression (GFP-seq) (ratio to wild type); higher = more function; SUP4oc tRNA, yeast GFP reporter sort-seq
How it was run: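 Nonsense suppression (GFPSEQ) is the median GFP/RFP ratio of each sorting bin, weighted by the variant's estimated share of cells in that bin and expressed relative to the unmutated parent tRNA. Yeast strains carried genome-integrated variants of an ochre-suppressor tRNA from a library with ~3% random mutations, plus a galactose-driven GFP ochre reporter and RFP, and were grown in raffinose/galactose medium containing 80 mg/L adenine. Cells were sorted into GFP/RFP bins, each bin was Illumina-sequenced (phred ≥30), and variants were kept only with ≥100 reads and ≥30 cells.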

A30G C83A and C27G A74C G86A cannot be ordered by nonsense suppression: ≤ 0.026 for the first, ≤ 0.026 for the second.

G26U C64G and G26U G65C U71A G78U cannot be ordered by nonsense suppression: ≤ 0.026 for the first, ≤ 0.026 for the second.

Going from C27U C80U to G28U A30C A33G A54G U76C C79A, the nonsense suppression falls from 0.0446 to ≤ 0.026.

Going from A30G C64U to G28A U63C G85U, the nonsense suppression falls from 0.0605 to 0.0331.

Compared with A30G A89C, A30G A89U is lower in nonsense suppression: 0.0603 for the first, 0.0271 for the second.

First: C29U A31C C68U C77A
Second: A24U C82U
The nonsense suppression of the first is lower: ≤ 0.026 for the first, 0.0571 for the second.

First: A24U G85A
Second: A24U G85C
The nonsense suppression of the first is higher: 0.327 for the first, ≤ 0.026 for the second.

First: A24U G85U
Second: G28C A60U U70C
The nonsense suppression of the first is higher: 0.0597 for the first, ≤ 0.026 for the second.

First: A24U C29U
Second: C29A C72A U76A
The nonsense suppression of the first is higher: 0.233 for the first, ≤ 0.026 for the second.

First: C29U C82U
Second: C27G G73C
The nonsense suppression of the first is higher: 0.224 for the first, ≤ 0.026 for the second.

Compared with C27A A62C, A24U G78U is lower in nonsense suppression: 0.349 for the first, 0.0565 for the second.

Going from A30G G73A C75A to G25U A60C, the nonsense suppression falls from 0.318 to ≤ 0.026.

Compared with A30G C82U, G28A C82U is higher in nonsense suppression: 0.0497 for the first, 1.15 for the second.

Going from C29U G59C to C27G A31G A54U U70C G84A, the nonsense suppression falls from 0.0272 to ≤ 0.026.

Compared with G25C A30U, C27U C75A is higher in nonsense suppression: 0.0299 for the first, 0.641 for the second.

First: A30G G61C
Second: A30G G61A
The nonsense suppression of the first is lower: 0.251 for the first, 0.75 for the second.

G26A G65A G86A and G26A U70A cannot be ordered by nonsense suppression: ≤ 0.026 for the first, ≤ 0.026 for the second.

Going from A24U A62G to A24U A62C, the nonsense suppression falls from 0.0414 to ≤ 0.026.

First: A24U A62U
Second: G28U U71G
The nonsense suppression of the first is higher: 0.0332 for the first, ≤ 0.026 for the second.

Going from C29U A33U to G26C G67A, the nonsense suppression falls from 0.0316 to ≤ 0.026.

Compared with G25C A60G, G26U U71G G85U is lower in nonsense suppression: 0.0619 for the first, ≤ 0.026 for the second.

First: G28A C34G G59A
Second: A30G A60G
The nonsense suppression of the first is lower: ≤ 0.026 for the first, 0.108 for the second.

C29A A54U C56U G66C and C27A A33C G66U cannot be ordered by nonsense suppression: ≤ 0.026 for the first, ≤ 0.026 for the second.

G26U C27G A30G U57G C64U G65C and G28U A33U cannot be ordered by nonsense suppression: ≤ 0.026 for the first, ≤ 0.026 for the second.

Compared with G26U G88C, G25C C75A is higher in nonsense suppression: ≤ 0.026 for the first, 0.826 for the second.

Going from C29U U63C G85A to C27U U35A U58A G65A G78C, the nonsense suppression falls from 0.849 to ≤ 0.026.

G28U C34A A87U and C27G U57C G86C cannot be ordered by nonsense suppression: ≤ 0.026 for the first, ≤ 0.026 for the second.

Going from C27U G61C to G25U G61A C82G G88U, the nonsense suppression falls from 0.0306 to ≤ 0.026.

First: C29U U35C
Second: A24U U55C
The nonsense suppression of the first is lower: 0.0545 for the first, 0.104 for the second.

First: G25U G28U C29G C72G C81A
Second: G25C
The nonsense suppression of the first is lower: ≤ 0.026 for the first, 0.185 for the second.

G28C G59A and C29G G86A cannot be ordered by nonsense suppression: ≤ 0.026 for the first, ≤ 0.026 for the second.

Compared with C29U C79U G86A, C27U U63C is higher in nonsense suppression: ≤ 0.026 for the first, 0.0314 for the second.

Going from G26C C34U G61A C82A G85C G86A to A30G A33G, the nonsense suppression rises from ≤ 0.026 to 0.046.

A30G A33U and C27A U55A G85A cannot be ordered by nonsense suppression: ≤ 0.026 for the first, ≤ 0.026 for the second.

Compared with G28U G78U, G28U G78A is lower in nonsense suppression: 0.0435 for the first, 0.0292 for the second.

Going from A24U G85A A87G to A24U C75U C81U, the nonsense suppression falls from 0.215 to ≤ 0.026.

G26A U71G and G25C A89U cannot be ordered by nonsense suppression: ≤ 0.026 for the first, ≤ 0.026 for the second.

First: A30G C75U
Second: A30G A74U
The nonsense suppression of the first is higher: 1.19 for the first, 0.028 for the second.

Compared with A30G A74G, A30G A74C is lower in nonsense suppression: 0.098 for the first, 0.0554 for the second.

Compared with G25U A60G G61A, C29U A54U is higher in nonsense suppression: ≤ 0.026 for the first, 0.869 for the second.

Compared with G28A U35G G65U G73A C80U, G28C U76C is higher in nonsense suppression: ≤ 0.026 for the first, 0.799 for the second.

Going from C29U A87G to C29G U55A, the nonsense suppression falls from 0.438 to ≤ 0.026.

C29U G67C and C27A C83G G84C cannot be ordered by nonsense suppression: ≤ 0.026 for the first, ≤ 0.026 for the second.

Compared with G25C C68U, G28A U63A C68G U70A G85C is lower in nonsense suppression: 0.031 for the first, ≤ 0.026 for the second.

C29G G78A and A24U U35A cannot be ordered by nonsense suppression: ≤ 0.026 for the first, ≤ 0.026 for the second.

First: C27U G85A
Second: C27U G28A
The nonsense suppression of the first is higher: 0.207 for the first, 0.0265 for the second.

C27U G59U G61U G66U and G28C C34U cannot be ordered by nonsense suppression: ≤ 0.026 for the first, ≤ 0.026 for the second.

Going from G28C C64U to G26U U70G C79U, the nonsense suppression falls from 0.0765 to ≤ 0.026.

Going from G28C U55G to G28C U55C, the nonsense suppression rises from ≤ 0.026 to 0.183.

Going from C29U G65A C81U to C29U C77G, the nonsense suppression falls from 1.14 to 0.0454.

Compared with G28C U71C, G26U G28U is lower in nonsense suppression: 0.112 for the first, ≤ 0.026 for the second.

First: C27G G32U C75A C81G G88C
Second: C29U C83U
The nonsense suppression of the first is lower: ≤ 0.026 for the first, 0.0384 for the second.

First: A24U A60G G65U G88C A89G
Second: C29U G86C
The nonsense suppression of the first is lower: ≤ 0.026 for the first, 0.0331 for the second.

Compared with G28A G84A, G28C A60C is higher in nonsense suppression: ≤ 0.026 for the first, 0.235 for the second.

First: A24U U76C
Second: A30G
The nonsense suppression of the first is lower: 0.131 for the first, 1.11 for the second.

First: G25A G26U C56G
Second: A24U C80U
The nonsense suppression of the first is lower: 0.0585 for the first, 0.192 for the second.

Going from G28A G61A to C29U, the nonsense suppression rises from 0.8 to 1.07.

Compared with C29G, C29A is higher in nonsense suppression: ≤ 0.026 for the first, 0.113 for the second.

C27U C77A and C29U U76A G84U cannot be ordered by nonsense suppression: ≤ 0.026 for the first, ≤ 0.026 for the second.

First: A30C A60U U63A G69C
Second: A30G U63C
The nonsense suppression of the first is lower: ≤ 0.026 for the first, 0.205 for the second.

First: G28U A60C
Second: G26A C77G
The nonsense suppression of the first is higher: 0.669 for the first, ≤ 0.026 for the second.

Going from G25A C29A G84C to G26U A33G G78C G84A, the nonsense suppression falls from 0.027 to ≤ 0.026.

G26U G69U C79U and G26C U57A A89C cannot be ordered by nonsense suppression: ≤ 0.026 for the first, ≤ 0.026 for the second.

C29A U57A G73A and G28C C34A C68G A89G cannot be ordered by nonsense suppression: ≤ 0.026 for the first, ≤ 0.026 for the second.

First: G28C C34A C68G A89U
Second: C29U C72U
The nonsense suppression of the first is lower: ≤ 0.026 for the first, 0.101 for the second.

G28A A31G G73C and A30C A31U cannot be ordered by nonsense suppression: ≤ 0.026 for the first, ≤ 0.026 for the second.

Going from G28C G78A to G28C G78C, the nonsense suppression falls from 0.0288 to ≤ 0.026.

G25C C27G and G26C C29U G67U cannot be ordered by nonsense suppression: ≤ 0.026 for the first, ≤ 0.026 for the second.

First: C29U G73A
Second: C29U U71C
The nonsense suppression of the first is higher: 0.238 for the first, 0.0323 for the second.

First: C29A C75U
Second: C27U U58A
The nonsense suppression of the first is higher: 0.0265 for the first, ≤ 0.026 for the second.

Going from G28A C75G to A30G G59C A60C, the nonsense suppression falls from 1.02 to ≤ 0.026.

C27G C77G and G26U A31G A54U U57C G73C cannot be ordered by nonsense suppression: ≤ 0.026 for the first, ≤ 0.026 for the second.

Compared with C27U G32C, C29U G85A is higher in nonsense suppression: ≤ 0.026 for the first, 1.14 for the second.

First: C29U G85U
Second: G26U U71C
The nonsense suppression of the first is higher: 0.0262 for the first, ≤ 0.026 for the second.

Compared with G26U G61A, A30C U58G is higher in nonsense suppression: ≤ 0.026 for the first, 1.02 for the second.

First: G25C A31C G73A
Second: G28C U57A
The nonsense suppression of the first is lower: ≤ 0.026 for the first, 0.0447 for the second.

Compared with G28C U57C, C27G C80U C83A is lower in nonsense suppression: 0.0349 for the first, ≤ 0.026 for the second.

C29G G32A G67U C75A and C27U U71C C77G cannot be ordered by nonsense suppression: ≤ 0.026 for the first, ≤ 0.026 for the second.

G26C U63G and C27A G59U cannot be ordered by nonsense suppression: ≤ 0.026 for the first, ≤ 0.026 for the second.

First: A24U C72G
Second: G26C A60C
The nonsense suppression of the first is higher: 0.03 for the first, 0.027 for the second.

Going from G28C G61A U63C to C27A C34G A60U C77U, the nonsense suppression falls from 0.041 to ≤ 0.026.

First: C29U C64U
Second: C27U A54U
The nonsense suppression of the first is lower: 0.035 for the first, 0.104 for the second.

Compared with C27U A54C, C29U U57A U63G is lower in nonsense suppression: 0.0314 for the first, ≤ 0.026 for the second.

In the case of G25U C75U, the nonsense suppression is reported as ≤ 0.026.
